Data as given in ChEMBL document CHEMBL1828621, “Single step synthesis of new fused pyrimidine derivatives and their evaluation as potent Aurora-A kinase inhibitors” (Eur J Med Chem, 2011).
≈ marks a conversion by molar mass, not a printed value.

How the values were obtained:
Aurora kinase A = biological target: T1, Aurora kinase A (Homo sapiens, UniProt O14965); assay: Inhibition of GST-tagged Aurora A kinase expressed in insect cells assessed as inhibition of [33P]gamma-ATP incorporation in substrate after 60 mins by scintillation counting
T1 sequence (O14965 whole entry): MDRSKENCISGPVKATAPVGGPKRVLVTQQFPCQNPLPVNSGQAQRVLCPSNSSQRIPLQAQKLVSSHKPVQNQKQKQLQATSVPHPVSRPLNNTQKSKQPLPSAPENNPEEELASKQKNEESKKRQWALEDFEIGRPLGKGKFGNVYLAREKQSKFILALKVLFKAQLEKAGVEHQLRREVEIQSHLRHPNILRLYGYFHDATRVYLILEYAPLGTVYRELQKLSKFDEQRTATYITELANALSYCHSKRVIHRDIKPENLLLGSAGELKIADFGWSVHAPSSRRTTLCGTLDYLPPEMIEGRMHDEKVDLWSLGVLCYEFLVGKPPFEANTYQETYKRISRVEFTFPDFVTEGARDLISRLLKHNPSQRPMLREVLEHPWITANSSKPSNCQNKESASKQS
In short: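 Reaction: biotinylated CHOCKtide substrate with ATP/[γ-33P]ATP mix, 60 min at room temperature, in 50 mM HEPES pH 7.5, 10 mM MgCl₂, 1 mM DTT, NaVO₃ and 0.2 mg/mL BSA. Stopped with EDTA/ATP plus streptavidin SPA beads; beads floated on 5 M CsCl and counted for phosphate incorporated into substrate.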

HCT-116 [1] = assay: Cytotoxicity against human HCT116 cells assessed as cell survival at 1 ug/ml after 48 hrs by sulforhodamine B method relative to control; format: functional
In short: (§1)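 HCT116 colon tumour cells grown in RPMI 1640 with 5% FBS and 2 mM L-glutamine. Seeded at 10,000 cells/well and held 24 h at 37 °C, 5% CO₂ before dosing. Drugs kept as DMSO stocks at 400-fold the top final concentration, diluted in medium with gentamicin, tested at four concentrations for 48 h. Fixed with cold TCA (final 10%) for 60 min at 4 °C, stained with 0.4% SRB, bound dye dissolved in Tris-EDTA, read on an ELISA reader. Extra plates fixed at dosing served as baseline.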

HCT-116 [2] = assay: Cytotoxicity against human HCT116 cells assessed as cell survival at 2.5 ug/ml after 48 hrs by sulforhodamine B method relative to control; format: functional; in short: as §1
HCT-116 [3] = assay: Cytotoxicity against human HCT116 cells assessed as cell survival at 5 ug/ml after 48 hrs by sulforhodamine B method relative to control; format: functional; in short: as §1
HCT-116 [4] = assay: Cytotoxicity against human HCT116 cells assessed as cell survival at 10 ug/ml after 48 hrs by sulforhodamine B method relative to control; format: functional; in short: as §1
HCT-116 [5] = assay: Cytotoxicity against human HCT116 cells after 48 hrs by sulforhodamine B method; format: functional, cell-based; settings: HCT-116, 48 h; in short: as §1

Compound	IC50 (Aurora kinase A)	IC50 (Aurora kinase A; read-out: IC50)	Ratio (HCT-116 [1])	Ratio (HCT-116 [2])	Ratio (HCT-116 [3])	Ratio (HCT-116 [4])	IC50 (HCT-116 [5])
O=S(=O)(c1ccccc1)c1cnc2nc3ccccc3n2c1-c1ccc(Cl)cc1	Not Active		0.95	0.905	0.889	0.79	> 25 µg/mL
Cc1cc2ncc(S(=O)(=O)c3ccccc3)c(-c3ccccc3)n2n1		101 nM	0.774	0.698	0.671	0.597	> 25 µg/mL
O=S(=O)(c1ccccc1)c1cnc2ncnn2c1-c1ccc(Cl)cc1		9240 nM	0.786	0.377	0.316	0.243	2.15 µg/mL (≈ 5.8 µM)
O=S(=O)(c1ccccc1)c1cnc2nc3ccccc3n2c1-c1ccccc1	Not Active		0.984	0.885	0.845	0.82	> 25 µg/mL
O=S(=O)(c1ccccc1)c1cnc2ncnn2c1-c1ccccc1		104 nM	0.689	0.302	0.294	0.256	1.97 µg/mL (≈ 5.86 µM)
COc1cccc2c1C(=O)c1c(O)c3c(c(O)c1C2=O)C[C@@](O)(C(=O)CO)C[C@@H]3O[C@H]1C[C@H](N)[C@H](O)[C@H](C)O1 [DOXORUBICIN]		40 nM	0.523	0.439	0.42	0.291	1.3 µg/mL (≈ 2.39 µM)
O=S(=O)(c1ccccc1)c1cnc2c(Br)c(-c3ccccc3)nn2c1-c1ccccc1		39 nM	0.629	0.42	0.271	0.24	1.34 µg/mL (≈ 2.73 µM)
O=S(=O)(c1ccccc1)c1cnc2cc(-c3ccccc3)nn2c1-c1ccccc1		51 nM	0.683	0.455	0.43	0.377	1.27 µg/mL (≈ 3.09 µM)
O=S(=O)(c1ccccc1)c1cnc2nc3ccccc3n2c1-c1ccc(Br)cc1	Not Active		1	0.748	0.624	0.209	16.3 µg/mL (≈ 35.1 µM)
Cc1nn2c(-c3ccccc3)c(S(=O)(=O)c3ccccc3)cnc2c1Br	Not Active		0.529	0.373	0.253	0.183	2.21 µg/mL (≈ 5.16 µM)

Continued, in another order:

IC50 (Aurora kinase A)	IC50 (Aurora kinase A; read-out: IC50)	Compound	Ratio (HCT-116 [1])	Ratio (HCT-116 [2])	Ratio (HCT-116 [3])	Ratio (HCT-116 [4])	IC50 (HCT-116 [5])
Not Active		Cc1ccc(-c2cc3ncc(S(=O)(=O)c4ccccc4)c(-c4ccc(C)cc4)n3n2)cc1	1	0.764	0.408	0.246	10.5 µg/mL (≈ 23.9 µM)
Not Active		O=S(=O)(c1ccccc1)c1cnc2cc(-c3ccccc3)nn2c1-c1ccc(Cl)cc1	0.987	0.953	0.894	0.797	> 25 µg/mL
Not Active		Cc1ccc(-c2c(S(=O)(=O)c3ccccc3)cnc3cc(-c4ccccc4)nn23)cc1	1	0.745	0.701	0.253	18 µg/mL (≈ 42.3 µM)
	120 nM	O=S(=O)(c1ccccc1)c1cnc2cc(-c3ccc(Cl)cc3)nn2c1-c1ccccc1	0.56	0.508	0.42	0.42	1.64 µg/mL (≈ 3.68 µM)
Not Active		Cc1ccc(-c2c(S(=O)(=O)c3ccccc3)cnc3c(Br)c(-c4ccccc4)nn23)cc1	1	0.701	0.53	0.309	14 µg/mL (≈ 27.8 µM)
Not Active		Cc1ccc(-c2c(S(=O)(=O)c3ccccc3)cnc3cc(-c4ccc(Cl)cc4)nn23)cc1	1	0.665	0.382	0.333	9.3 µg/mL (≈ 20.2 µM)
Not Active		COc1ccc(-c2cc3ncc(S(=O)(=O)c4ccccc4)c(-c4ccc(Cl)cc4)n3n2)cc1	0.824	0.794	0.778	0.744	> 25 µg/mL
	25 nM	COc1ccc(-c2cc3ncc(S(=O)(=O)c4ccccc4)c(-c4ccccc4)n3n2)cc1	0.516	0.436	0.288	0.217	1.28 µg/mL (≈ 2.9 µM)
